In general, inhibition refers to the share of the control response that was lost under treatment.

The target of assay [1] is T1, Nitric oxide synthase 3 (Homo sapiens) (UniProt P29474).
T1 sequence (whole entry): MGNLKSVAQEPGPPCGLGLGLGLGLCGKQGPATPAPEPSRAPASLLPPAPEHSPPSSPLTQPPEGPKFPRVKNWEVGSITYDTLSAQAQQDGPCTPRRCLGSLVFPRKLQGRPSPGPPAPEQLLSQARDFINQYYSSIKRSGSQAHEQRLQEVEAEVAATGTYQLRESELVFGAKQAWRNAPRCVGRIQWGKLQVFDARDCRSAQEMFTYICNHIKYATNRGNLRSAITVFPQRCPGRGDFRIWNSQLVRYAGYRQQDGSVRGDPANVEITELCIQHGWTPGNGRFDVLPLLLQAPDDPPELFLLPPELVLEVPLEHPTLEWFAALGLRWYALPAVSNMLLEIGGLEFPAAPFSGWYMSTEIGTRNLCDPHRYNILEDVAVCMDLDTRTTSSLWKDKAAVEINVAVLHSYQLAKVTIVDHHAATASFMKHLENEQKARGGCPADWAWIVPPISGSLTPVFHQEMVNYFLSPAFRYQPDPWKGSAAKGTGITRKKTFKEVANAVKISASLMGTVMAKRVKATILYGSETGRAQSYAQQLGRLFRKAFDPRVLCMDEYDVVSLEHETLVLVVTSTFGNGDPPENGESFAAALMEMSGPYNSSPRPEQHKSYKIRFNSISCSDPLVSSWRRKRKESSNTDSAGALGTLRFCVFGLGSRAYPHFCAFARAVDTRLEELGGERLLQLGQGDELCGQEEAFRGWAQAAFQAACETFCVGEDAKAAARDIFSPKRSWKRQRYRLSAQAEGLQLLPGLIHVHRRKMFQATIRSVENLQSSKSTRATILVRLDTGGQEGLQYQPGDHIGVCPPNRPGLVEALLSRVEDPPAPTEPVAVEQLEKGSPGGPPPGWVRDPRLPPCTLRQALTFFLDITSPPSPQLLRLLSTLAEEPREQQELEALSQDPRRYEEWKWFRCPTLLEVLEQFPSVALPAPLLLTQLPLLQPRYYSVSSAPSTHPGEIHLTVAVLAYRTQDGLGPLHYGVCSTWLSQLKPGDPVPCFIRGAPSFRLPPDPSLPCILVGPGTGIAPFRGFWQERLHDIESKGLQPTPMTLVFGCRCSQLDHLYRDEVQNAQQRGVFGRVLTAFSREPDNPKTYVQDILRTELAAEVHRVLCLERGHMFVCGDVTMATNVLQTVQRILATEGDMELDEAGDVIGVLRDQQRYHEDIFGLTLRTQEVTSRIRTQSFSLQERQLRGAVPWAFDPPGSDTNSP
Nature of the assay: Inhibition of human eNOS expressed in HEK293 cells assessed as NO production at 100 uM by transient transfection assay relative to BBS-4. In kind it is cell-based. The essentials:
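HEK293 cells transiently transfected with human eNOS (15 µg plasmid) or nNOS (10 µg plasmid), Fugene 6 at 3:1 µL:µg, 4 h at 37 °C, 10% CO2. Plated at 5 × 10⁵ cells/mL with compound; SEITU 100 µM final as positive control. After 24 h, activated with A23187 (83 nM final, eNOS) or ionomycin (30 µM final, nNOS). After 18 h more, NO read by DAN fluorescence. Inhibition is relative to the maximal inhibition by the control dimerization inhibitor. 3 runs, 10-point curves, n = 3/point.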

Assay [2] concerns Mus musculus. Nature of the assay: Antinociceptive activity against acetone-induced chronic constriction injury in mouse paw assessed as duration of pain behavior at 100 mg/kg, po pretreated 30 mins before formalin challenge relative to control. The format is functional. The settings on record: in the assay text read “acetone testing” for “formalin challenge”. The essentials:
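Mice underwent chronic constriction injury surgery (Bennett and Xie) and recovered 1–2 weeks. After 100 mg/kg po dosing 30 min before testing and 1 h acclimation on a wire mesh platform, 100 µL acetone was applied to the injured plantar hindpaw. Flinching, licking and biting were recorded for 1 min, with reduction relative to vehicle.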

Turning to `CC(C)C(=O)N(Cc1cc(=O)[nH]c2c(F)cccc12)c1cccc(Cl)c1`, in assay [1], the inhibition was below 50%.

As to `Cc1ncsc1C(=O)N(Cc1cc(=O)[nH]c2c(F)cccc12)c1cccc(Cl)c1`, the Activity in assay [2] is reported as 45%.
